Assay outcomes deposited in PubChem by several laboratories.
NadD block = NadD (S. aureus) enzyme inhibition; purified NadD enzyme, colorimetric absorbance read-out; inhibition, % at 20 µM; 360,000 tested, 0.78% active; AID 602399; in the data active = inhibition above about 26%
IMP-1 inh = blocks Pseudomonas aeruginosa IMP-1 metallo-beta-lactamase | purified IMP-1, nitrocefin hydrolysis, epi-absorbance fluorescence | inhibition, % at 5.6 µM | 290,000 tested, 0.45% active | AID 1556;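 active = inhibition above the mean plus 3 SD of all compounds in the same screening run, cut at about 4.5% in these data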
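System: purified IMP-1; amount: IMP-1 0.2 nM before substrate addition; compound: single dose, 5.6 µM; times: 25 °C, 15 min preincubation, 25 min reaction; signal: Epi-absorbance via hydrolysed-nitrocefin quenching of white-plate fluorescence, 480/530 nm, EDTA stop; benchmarks: DMSO with and without IMP-1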
HCV core dimer = HCV core protein dimerization inhibition. inhibition, % at 5 µM. TR-FRET GST/Flag-core106 dimerization, 1536-well. 300,000 tested, 0.33% active;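 active = inhibition above the mean of all tested compounds plus 3 SD, set per screening campaign, cut at about 45% in these data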
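Test system: GST/Flag-tagged HCV core106 proteins; Medium: KF-containing HEPES buffer, pH 7.45, DTT, CHAPS, BSA; Times: compound-protein-antibody incubation 4 h at 22.5 °C; Detection: TR-FRET 671 and 617 nm emission; Benchmarks: wells lacking GST-core106 and wells with excess unlabelled core106.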
VIM-2 inhibitor = inhibitors of Pseudomonas aeruginosa VIM-2 metallo-beta-lactamase | purified VIM-2, nitrocefin hydrolysis, epi-absorbance fluorescence | inhibition, % at 5.6 µM | 290,000 tested, 0.89% active | AID 1527;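 active = inhibition above the mean of all tested compounds plus 3 SD, cutoff set per screening run, cut at about 7.5% in these data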;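 also: red hydrolysis product quenches plate fluorescence so inhibitors raise well fluorescence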
Numbers stand for hits; i = inactive; nt = no result shown. Shown are actives, neighbours in structure and some others; about 1.9% of the full set was active somewhere.

SMILES | NadD block | IMP-1 inh | HCV core dimer | VIM-2 inhibitor
CC(C)(C)S(=O)N1Cc2cc(C(=O)NCCCN3CCOCC3)nc(-c3cccc(-c4cc5ccccc5o4)c3)c2[C@@H]1CCO (stereo partly drawn) | i | nt | nt | nt
CCCCCc1nnc(NC(=O)Cc2cccs2)s1 | i | i | 71 | i
CCOC(=O)c1cnc2c(ccc3ccccc32)c1NCCN(C)C | i | i | i | 12
CC(C)CCSc1nc(N)c(C#N)cc1C#N | i | i | 64.1 | i
O=[N+]([O-])c1ccccc1S(=O)(=O)NCc1cccnc1 | i | i | i | i
COc1ccc(-c2oc3cc(OC)c(O)c(OC)c3c(=O)c2OC)cc1O | i | i | i | 11.6
COC(=O)C1SCC2C(=O)N(Cc3ccc(Cl)c(Cl)c3)CC(=O)N21 (stereo not drawn) | i | i | i | i
N#Cc1c(NC(=O)CN2CCN(S(=O)(=O)c3ccc4c(c3)OCCO4)CC2)sc2c1CCC2 | i | i | 71 | i
CCOC(=O)C1(CC2CCCCO2)CCN(Cc2cc3ccccc3[nH]2)CC1 (stereo not drawn) | i | i | i | i
CC(=O)c1nc(N2C(=O)CC(Cc3cccc(C)c3)C2=O)sc1C (stereo not drawn) | i | 17 | i | i
O=C(NCCCN1CCCCC1)c1ccc2c(c1)NC(=O)C(N1CCCCC1)S2 (stereo not drawn) | i | 5.2 | i | i
OCC[C@@H]1C[C@H](O)[C@@H](O)[C@]2(Cc3ccccc3O2)O1 | i | i | i | i
Cc1[nH]n(C(N)=S)c(=O)c1N=Nc1cc(-c2ccc(Br)cc2)[nH]n1 | 42.6 | i | i | i
CN(CCc1ccccn1)C(=O)CCC1CCCN(C(=O)c2ccsc2)C1 (stereo not drawn) | i | i | i | i
COc1cc(NC(=O)C(=O)NCCN2CCNCC2)c(OC)cc1Cl | i | i | i | 10
O=c1c2ccccc2sn1-c1ccc(S(=O)(=O)N2CCCC2)cc1 | i | i | i | i
NC(=O)c1ccc(NC(=O)CN2CCN(S(=O)(=O)c3ccc4c(c3)OCCO4)CC2)cc1 | i | nt | nt | nt
CCOC(=O)[C@]12CCCC=C1N(Cc1ccc3c(c1)OCO3)C(=O)[C@H](CC(=O)NCc1ccc(C)o1)C2 | i | nt | nt | nt
COCCC1CCCCN1C(=O)c1ccc2nc(Cc3ccccc3F)oc2c1 (stereo not drawn) | i | i | i | i
CCOc1ccccc1N1Cc2cc(C)c(C)cc2C1 | i | i | 67 | i
CCCn1c(=O)c2ccccc2n2c(SCCNCCO)nnc12 | i | i | i | 11.2
COc1cc(CO)ccc1OCc1nnnn1-c1ccc(C)cc1 | i | i | i | i
O=C(NCc1cccc(CNC(=O)C(=O)NCc2ccco2)c1)C(=O)NCc1ccco1 | i | i | 47 | i
CC(=O)c1ccc(N2CCN(S(=O)(=O)c3c(C)[nH]c(C)c3C(=O)N3CCCCC3)CC2)cc1 | i | i | i | i
N#CC1=C2SCN(c3ccc(F)cc3)CN2C(=O)CC1c1cccc(F)c1 (stereo not drawn) | i | i | i | i
SMILES | NadD block | IMP-1 inh | HCV core dimer | VIM-2 inhibitor
COc1cc(/C=C2\C(=N)N3N=C(S(C)(=O)=O)SC3=NC2=O)ccc1OCCOc1ccc(C)cc1 | 33 | i | i | i
Cc1ccc(N(C(=O)c2csnn2)C(C(=O)NC2CCCCC2)c2cccnc2)c(C)c1 (stereo not drawn) | i | i | i | i
COc1ccccc1NC(=O)COc1cccc2c1CCNC2=O | i | nt | i | nt
Cc1cccc(-n2c(-c3ccco3)n[nH]c2=S)c1 | i | i | i | 19
CCCNC(=O)C(Cc1ccc(Br)cc1)NC(=O)c1ccc(C#N)cc1 (stereo not drawn) | i | nt | nt | nt
COc1ccc(/C=N/n2c(C3CCCCC3)n[nH]c2=S)c(OC)c1 | i | i | i | i
CC(C)c1cc(NCCOCCO)n2c(nc3ccccc32)c1C#N | i | i | i | 12
CCOC(=O)C1CCCN(CC(=O)N(C)c2c(N)n(Cc3ccccc3)c(=O)[nH]c2=O)C1 (stereo not drawn) | i | nt | nt | nt
O=C(c1ccncc1)N1CCCC(N2CCN(c3cccc(C(F)(F)F)c3)CC2)C1 (stereo not drawn) | i | i | i | i
Cn1c(=O)[nH]c(=O)c2c1nc([N+](=O)[O-])n2Cc1ccccc1 | i | i | i | i
C[C@H](CO)N1C[C@H](C)[C@@H](CN(C)C(=O)OCc2ccccc2)OCc2cn(nn2)CCCC1=O | i | nt | nt | nt
COc1cc(C(=O)NC(C)c2cc(C)ccc2C)ccc1OCC(=O)N1CCOCC1 (stereo not drawn) | i | nt | nt | nt
O=C(NCCc1cccnc1)C1CCC(=O)N(CCc2cccc(F)c2)C1 (stereo not drawn) | i | i | nt | i
Cn1c2ccccc2c2cc(/C=N/NC(=O)c3ccc(O)cc3O)ccc21 | 40 | i | i | i
Cc1ccc2c(c1C)NC(C(=O)O)C1CC=CC21 (stereo not drawn) | i | nt | 71 | nt
COc1ccccc1Cc1c(-c2cccc(Cl)c2)nc2ccc(Cl)cn12 | i | nt | nt | nt
CCOc1ccc(-c2ccc(/C=C3/C(=N)N4C(C)=CSC4=NC3=O)o2)c([N+](=O)[O-])c1 | 32 | i | i | i
CC(C)Oc1cccc(C(=O)N/N=C/c2coc3ccccc3c2=O)c1 | i | 5.3 | nt | i
O=C(c1ccccc1)N1CCN(C(=O)c2nn3c(C(F)(F)F)cc(-c4ccco4)nc3c2Br)CC1 | i | i | 68 | i
N#Cc1ccc(C23CC4(C2)[C@H](CN(P(=O)(c2ccccc2)c2ccccc2)[C@@H]4c2ccccc2)C3c2ccc(Cl)nc2)cc1 (stereo partly drawn) | i | nt | 53 | nt
COC(=O)c1sccc1NC(=O)C1CC(C)=C(C)CC1C(=O)O (stereo not drawn) | i | i | i | 8.4
COc1ccc(N2Cc3cccc(C(=O)N4CCN(C(=O)c5ccco5)CC4)c3C2=O)cc1 | i | i | 85.4 | i
COCCN(CCOC)c1cc(C)c(C#N)c2nc3ccccc3n12 | i | i | i | i
CC(C)n1cc(C(N)=S)c(=O)n(Cc2ccccc2)c1=O | i | 6.3 | i | i
COCCn1c(SC2CCCCC2=O)nnc1-c1ccncc1 (stereo not drawn) | i | i | i | i
SMILES | NadD block | IMP-1 inh | HCV core dimer | VIM-2 inhibitor
CC(=O)Nc1ccc2ccccc2c1 | i | i | i | i
O=C(O)CC/C(=C\c1ccc2c(c1)OCO2)c1nc2ccccc2s1 | i | i | i | 11
CCOc1cc(C(=O)Nc2ccc(C(=O)NCCN(CC)CC)cc2)ccc1OCC(=O)N1CCOCC1 | i | nt | nt | nt
O=C(Nc1ncc2c(n1)-c1ccccc1CC2)c1ccc(Cl)cc1 | i | 24 | i | i
COc1cc(/C=C(\CCC(=O)O)c2nc3ccccc3s2)ccc1OCC(=O)Nc1c(Cl)cccc1Cl | i | nt | nt | nt
CCOC(=O)C1=C(C)N=c2s/c(=C/c3cccc([N+](=O)[O-])c3O)c(=O)n2C1c1ccccc1 (stereo not drawn) | i | i | i | 8.1
Cc1cccc(C(=O)N/N=C/c2coc3ccccc3c2=O)c1 | i | 5.8 | i | i
Cc1ncc(CO)c(/C=N/NC(=O)c2cc(O)c(O)c(O)c2)c1O | nt | 24 | nt | i
Cc1occc1C(=O)Nc1ccccc1C#N | i | i | i | i
C=CCn1c(SCC(=O)N2CCN(C(=O)c3ccco3)CC2)nc2sc(CC)cc2c1=O | i | i | i | 12.1
C=CCn1c(SCc2cc(=O)n3ccsc3n2)nnc1C1CCCCC1 | i | i | 68.5 | i
CCc1cccc(C)c1NC(=O)C1=C(C(=O)O)CCCC1 | i | 7.8 | i | i
CCOc1ccc(CNC(=S)Nc2ccccc2)cc1Cl | i | 6.3 | i | i
NNC(=O)c1ccccc1OCc1ccccc1 | i | i | i | i
